The term EC50 denotes the concentration that produces a half-maximal response.

Results on 13 compounds are retold here after ChEMBL document CHEMBL2157936, “Structure-activity relationships for side chain oxysterol agonists of the hedgehog signaling pathway” (ACS Med Chem Lett, 2012).

Assay [1] in a line: Agonist activity at Hh receptor in mouse C3H10T1/2 cells assessed as fold increase in Gli1 expression at 5 uM by RT-PCR analysis relative to control. The format is functional, C3H 10T1/2.
Assay [2] is described as follows: Agonist activity at LXR in mouse C3H10T1/2 cells assessed as fold increase in ABCA1 expression at 5 uM by RT-PCR analysis relative to control. The format is functional, C3H 10T1/2.
A short description of assay [3]: Selectivity ratio of agonist activity at Hh receptor over agonist activity at LXR in mouse C3H10T1/2 cells. Type of assay: functional, C3H 10T1/2.
Assay [4] is described as follows: (§1) Agonist activity at Hh receptor in mouse C3H10T1/2 cells assessed as increase in Gli1 expression by RT-PCR analysis. Type of assay: functional, cell-based. As to conditions: C3H 10T1/2. In a few lines: (§2)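 Dose-response in C3H10T1/2 and M2-10B4 cells. Read-out: mRNA of GLI1, PTCH (Hh) or ABCA1 (LXR), expressed relative to the DMSO control. EC50 values were derived from these curves.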

Assay [5] has as its system C3H 10T1/2. Described as §1. Type of assay: functional, cell-based. Summed up:
as §2

A short description of assay [6]: (§3) Agonist activity at Hh receptor in mouse M210B4 cells assessed as increase in Gli1 expression by RT-PCR analysis. The format is functional, cell-based. Summed up:
as §2

Assay [7] concerns M210B4. The assay is described as §3. The format is functional, cell-based. In a few lines:
as §2

A short description of assay [8]: (§4) Agonist activity at Hh receptor in mouse C3H10T1/2 cells assessed as increase in Ptch expression by RT-PCR analysis. The format is functional, cell-based. As to conditions: C3H 10T1/2. Summed up: as §2
The test system of assay [9] is C3H 10T1/2. The assay is described as §4. Type of assay: functional, cell-based. Summed up:
as §2

Assay [10] in a line: (§5) Agonist activity at Hh receptor in mouse M210B4 cells assessed as increase in Ptch expression by RT-PCR analysis. Type of assay: functional, cell-based. Summed up:
as §2

The test system of assay [11] is M210B4. The description is as §5. The format is functional, cell-based. Summed up: as §2
Assay [12] in a line: Agonist activity at LXR in mouse C3H10T1/2 cells assessed as increase in ABCA1 expression by RT-PCR analysis. Type of assay: functional, cell-based. As to conditions: C3H 10T1/2. Summed up: as §2
The nature of assay [13]: Agonist activity at LXR in mouse M210B4 cells assessed as increase in ABCA1 expression by RT-PCR analysis. Type of assay: functional, cell-based. In a few lines: as §2
Assay [14] relates to C3H 10T1/2. Kind of assay: Selectivity ratio of EC50 for LXR to EC50 for Hh receptor in mouse C3H10T1/2 cells. Type of assay: cell-based.
The test system of assay [15] is M210B4. The assay is described as follows: Selectivity ratio of EC50 for LXR to EC50 for Hh receptor in mouse M210B4 cells. Type of assay: cell-based.
The test system of assay [16] is M210B4. The assay is described as follows: Agonist activity at Hh receptor in mouse M210B4 cells assessed as upregulation of Gli1 at 5 uM after 24 hrs by RT-PCR analysis relative to control. Type of assay: functional, cell-based. In a few lines:
(§6)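 Read-out: GLI1 or PTCH mRNA in M2-10B4 cells. Cells were pretreated for 2 h with cyclopamine (5 μM), or left without it, then given OHC (5 μM). mRNA was measured after 24 h of incubation and expressed as fold induction over the DMSO control, set at 1. Data come from a representative experiment run in triplicate.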

The test system of assay [17] is M210B4. Kind of assay: Agonist activity at Hh receptor in mouse M210B4 cells assessed as upregulation of Ptch at 5 uM after 24 hrs by RT-PCR analysis relative to control. Type of assay: functional, cell-based. In a few lines:
as §6

In assay [18] the test system is M210B4. The assay is described as follows: Agonist activity at Hh receptor in mouse M210B4 cells assessed as upregulation of Gli1 at 5 uM after 24 hrs by RT-PCR analysis in presence of cyclopamine relative to control. The format is functional, cell-based. In a few lines: as §6
Assay [19] relates to M210B4. Kind of assay: Agonist activity at Hh receptor in mouse M210B4 cells assessed as upregulation of Ptch at 5 uM after 24 hrs by RT-PCR analysis in presence of cyclopamine relative to control. Type of assay: functional, cell-based. In a few lines: as §6
The subject of assay [20] is M210B4. Kind of assay: Induction of Hh receptor-mediated osteogenesis in mouse M210B4 cells assessed as fold increase in Osx expression at 5 uM after 24 hrs by RT-PCR analysis relative to control. The format is cell-based. Summed up: (§7)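 M2-10B4 cells received OHC (5 μM), or the 20(S)-/22(S)-OHC pair (5 μM each). Osterix and alkaline phosphatase mRNA were measured at time points of 24, 48 and 96 h. Expression is relative to the DMSO control. Data come from a representative experiment run in triplicate.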

Assay [21] relates to M210B4. The assay is described as follows: Induction of Hh receptor-mediated osteogenesis in mouse M210B4 cells assessed as fold increase in Osx expression at 5 uM after 48 hrs by RT-PCR analysis relative to control. The format is cell-based. In a few lines:
as §7

Assay [22] deals with M210B4. The assay is described as follows: Induction of Hh receptor-mediated osteogenesis in mouse M210B4 cells assessed as fold increase in Osx expression at 5 uM up to 96 hrs by RT-PCR analysis relative to control. The format is cell-based. Summed up:
as §7

The subject of assay [23] is M210B4. Kind of assay: Induction of Hh receptor-mediated osteoblast formation in mouse M210B4 cells assessed as increase in ALP expression at 5 uM after 24 hrs by RT-PCR analysis relative to control. The format is cell-based. In a few lines: as §7
The test system of assay [24] is M210B4. The assay is described as follows: Induction of Hh receptor-mediated osteoblast formation in mouse M210B4 cells assessed as increase in ALP expression at 5 uM after 48 hrs by RT-PCR analysis relative to control. Type of assay: cell-based. In a few lines: as §7
For assay [25], the system named is M210B4. The assay is described as follows: Induction of Hh receptor-mediated osteoblast formation in mouse M210B4 cells assessed as increase in ALP expression at 5 uM up to 96 hrs by RT-PCR analysis relative to control. Type of assay: cell-based. Summed up:
as §7

For assay [26], the system named is M210B4. The assay is described as follows: Ratio of EC50 for Hh receptor in mouse M210B4 cells to EC50 for Hh receptor in mouse C3H10T1/2 cells. The format is cell-based.

Activity calls are given as the source filed them. No cut-off for these calls is given here. Where only a bound is given, the exact number is not on record here.

As to `CC(C)C[C@@H](O)C[C@@H](C)[C@H]1CC[C@H]2[C@@H]3CC=C4C[C@@H](O)CC[C@]4(C)[C@H]3CC[C@]12C`, the “fold change (FC)” value in [1] was 87.1; in assay [2], 4.9; in the assay with M210B4 [20], 5; in the assay on M210B4 [21] it was > 30. For the same compound, the Selectivity ratio in assay [3] came out at 17.8. Further, the EC50 stood at 540 nM in [4]; 570 nM in assay [6]; 650 nM in assay [8]; 580 nM in assay [10]; 1530 nM in assay [12]; 1540 nM in assay [13]. Further, the Activity result in the assay with C3H 10T1/2 [5], in the assay on M210B4 [7], with C3H 10T1/2 [9] and in the assay with M210B4 [11] was “Dose-dependent effect” throughout. In addition, the Ratio EC50 in the assay with C3H 10T1/2 [14] was 3; in the assay on M210B4 [15], 3; in the assay on M210B4 [26] it was 1.06. For the same compound, the outcome in the assay with M210B4 [16], with M210B4 [17], with M210B4 [22], in the assay on M210B4 [23], in the assay on M210B4 [24] and with M210B4 [25] was Active. In addition, the result with M210B4 [18] and in the assay with M210B4 [19] was inactive.
On to `CC(C)CCC[C@](C)(O)[C@H]1CC[C@H]2[C@@H]3CC=C4C[C@@H](O)CC[C@]4(C)[C@H]3CC[C@@]21C`, for which the “fold change (FC)” value in assay [1] is 91.8; in [2] it was 13.4. Besides, the Selectivity ratio in assay [3] is reported as 6.8.
Consider `C[C@H](C(=O)CCC(C)(C)O)[C@H]1CC[C@H]2[C@@H]3CC=C4C[C@@H](O)CC[C@]4(C)[C@H]3CC[C@]12C`, for which the “fold change (FC)” value is on record as 6 in assay [1] and 21.7 in assay [2].
With `C[C@H](CCCC(C)(C)O)[C@H]1CC[C@H]2[C@@H]3CC=C4C[C@@H](O)CC[C@]4(C)[C@H]3CC[C@]12C`, the entries for the “fold change (FC)” value in [1] and in assay [2] were 69.9 and 9.8, respectively. Further, the Selectivity ratio in [3] worked out at 7.1.
Taken in the same sequence, the figures for `C[C@@H]([C@H]1CC[C@H]2[C@@H]3CC=C4C[C@@H](O)CC[C@]4(C)[C@H]3CC[C@]12C)[C@@H](O)CCC(C)(C)O` were 9.9, 2.9 and 3.4.
Consider `C[C@H](CCO)[C@H]1CC[C@H]2[C@@H]3CC=C4C[C@@H](O)CC[C@]4(C)[C@H]3CC[C@]12C`, for which the “fold change (FC)” value turned out to be 4.1 in assay [1] and 0.4 in assay [2]. Besides, in assay [3], the Selectivity ratio turned out to be 10.4.
For the compound `CC(C)(O)CC[C@](C)(O)[C@H]1CC[C@H]2[C@@H]3CC=C4C[C@@H](O)CC[C@]4(C)[C@H]3CC[C@@]21C`, the “fold change (FC)” value in assay [1] stood at 18.1; in assay [2], 10.3. In addition, the Selectivity ratio in assay [3] amounted to 1.8.
Consider `CC(C)C[C@H](O)C[C@@H](C)[C@H]1CC[C@H]2[C@@H]3CC=C4C[C@@H](O)CC[C@]4(C)[C@H]3CC[C@]12C`, for which the “fold change (FC)” value in assay [1] was determined as 32.4; in [2], 3.6. In [3], the Selectivity ratio stood at 9.
On to `CC(C)(O)CCC[C@](C)(O)[C@H]1CC[C@H]2[C@@H]3CC=C4C[C@@H](O)CC[C@]4(C)[C@H]3CC[C@@]21C`, for which the figures for the “fold change (FC)” value in [1] and in assay [2] were 107.8 and 26.3, respectively. The Selectivity ratio in assay [3] stood at 4.1.
On to `CC(C)CC[C@H](O)[C@@H](C)[C@H]1CC[C@H]2[C@@H]3CC=C4C[C@@H](O)CC[C@]4(C)[C@H]3CC[C@]12C`, for which the “fold change (FC)” value was determined as 52.5 in assay [1] and 2.3 in assay [2]. Moreover, the Selectivity ratio in assay [3] is listed as 22.8.
On to `CC(C)CC[C@@H](O)[C@@H](C)[C@H]1CC[C@H]2[C@@H]3CC=C4C[C@@H](O)CC[C@]4(C)[C@H]3CC[C@]12C` [22(R)-HYDROXYCHOLESTEROL], for which the “fold change (FC)” value was 4.7 in [1] and 24.1 in assay [2].
On to `C[C@H](C(O)CCC(C)(C)O)[C@H]1CC[C@H]2[C@@H]3CC=C4C[C@@H](O)CC[C@]4(C)[C@H]3CC[C@]12C` (mixture of isomers), for which the “fold change (FC)” value in assay [1] was 1; in [2], 0.9.
With `CC(C)CCC[C@@H](C)[C@H]1CC[C@H]2[C@@H]3[C@@H](O)C=C4C[C@@H](O)CC[C@]4(C)[C@H]3CC[C@]12C`, the “fold change (FC)” value in assay [1] was 1.6; in assay [2], 0.6. Moreover, the Selectivity ratio in assay [3] worked out at 2.6.
